The text below walks through data of ChEMBL document CHEMBL1629614, “Inhibition of methionyl-tRNA synthetase by REP8839 and effects of resistance mutations on enzyme activity” (Antimicrob Agents Chemother, 2009).

Compound in data set [1]: C=C(F)c1sc(CNCCCNc2cc(=O)c3ccccc3[nH]2)c(C)c1Br
The data set can be described thus: Activity of Staphylococcus aureus MetRS L213W mutant by ATP:PPi exchange assay in presence of methionine. The gist of the method: (§1)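 Purified S. aureus MetRS (wild type or mutant; E. coli-expressed, ammonium sulfate cut, anion exchange) at 30 nM. ATP:PPi exchange at 30°C in 100 mM Tris-HCl pH 8.0, 5–10 mM Mg acetate, 80 mM KCl, 2.5 mM DTT, [32P]PPi plus cold PPi equal to ATP. Quenched with EDTA over 1–10 min, PEI-cellulose TLC, phosphorimager. Initial velocities versus varied ATP or methionine fit to Michaelis-Menten.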

Compound in data set [2]: C=C(F)c1sc(CNCCCNc2cc(=O)c3ccccc3[nH]2)c(C)c1Br
The data set can be described thus: Activity of streptococcus aureus MetRS L213W mutant by scintillation proximity assay in presence of tRNA. The conditions noted are these: Staphylococcus aureus.

Compound in data set [3]: C=C(F)c1sc(CNCCCNc2cc(=O)c3ccccc3[nH]2)c(C)c1Br
The data set can be described thus: Ratio of Kcat to Km for Staphylococcus aureus MetRS L213W mutant in presence of ATP. The gist of the method:
(§2)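 Purified recombinant S. aureus MetRS (30 nM) was assayed by ATP:PPi exchange at 30°C in Tris pH 8.0 with Mg acetate, KCl and DTT. [32P]PPi was matched to ATP, and ATP or methionine was varied. Time points from 1 to 10 min were quenched with EDTA, separated by PEI-cellulose TLC and read by phosphorimager. Initial rates were fitted to Michaelis-Menten.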

Compound in data set [4]: C=C(F)c1sc(CNCCCNc2cc(=O)c3ccccc3[nH]2)c(C)c1Br
The data set can be described thus: Ratio of Kcat to Km for Staphylococcus aureus MetRS L213W mutant in presence of tRNA. The gist of the method:
(§3)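 Purified recombinant S. aureus MetRS was assayed by tRNA aminoacylation at 30°C for 1 to 7.5 min to obtain initial rates. Buffer was Tris pH 8.0 with Mg acetate, 2.5 mM ATP, KCl, DTT, BSA, [3H]methionine and crude E. coli tRNA. Reactions were EDTA-stopped, and charged tRNA was read by scintillation proximity with polylysine beads at pH 2.0.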

Compound in data set [5]: C=C(F)c1sc(CNCCCNc2cc(=O)c3ccccc3[nH]2)c(C)c1Br
The data set can be described thus: Activity of Staphylococcus aureus MetRS L213W mutant by ATP:PPi exchange assay in presence of ATP. The gist of the method:
as §1

Compound in data set [6]: C=C(F)c1sc(CNCCCNc2cc(=O)c3ccccc3[nH]2)c(C)c1Br
The data set can be described thus: Ratio of Kcat to Km for Staphylococcus aureus MetRS L213W mutant in presence of methionine. In short, it runs like this: as §2

Compound in data set [7]: C=C(F)c1sc(CNCCCNc2cc(=O)c3ccccc3[nH]2)c(C)c1Br
Description: Ratio of Kcat to Km for Staphylococcus aureus MetRS I57N mutant in presence of ATP. In short, it runs like this: as §2

Compound in data set [8]: C=C(F)c1sc(CNCCCNc2cc(=O)c3ccccc3[nH]2)c(C)c1Br
The data set can be described thus: Activity of Staphylococcus aureus MetRS I57N mutant by ATP:PPi exchange assay in presence of ATP. The gist of the method:
as §1

Compound in data set [9]: C=C(F)c1sc(CNCCCNc2cc(=O)c3ccccc3[nH]2)c(C)c1Br
Description: Ratio of Kcat to Km for Staphylococcus aureus MetRS I57N mutant in presence of tRNA. In short, it runs like this: as §3

Compound in data set [10]: C=C(F)c1sc(CNCCCNc2cc(=O)c3ccccc3[nH]2)c(C)c1Br
Description: Activity of streptococcus aureus MetRS I57N mutant by scintillation proximity assay in presence of tRNA. The conditions noted are these: Staphylococcus aureus.

Compound in data set [11]: C=C(F)c1sc(CNCCCNc2cc(=O)c3ccccc3[nH]2)c(C)c1Br
Description: Ratio of Kcat to Km for Staphylococcus aureus MetRS I57N mutant in presence of methionine. In short, it runs like this: as §2

Compound in data set [12]: C=C(F)c1sc(CNCCCNc2cc(=O)c3ccccc3[nH]2)c(C)c1Br
The data set can be described thus: Activity of Staphylococcus aureus MetRS I57N mutant by ATP:PPi exchange assay in presence of methionine. The gist of the method: as §1

B1: Methionine--tRNA ligase (Staphylococcus aureus subsp. aureus MW2), Q8NY00 L213W (protein)
chain: MAKETFYITTPIYYPSGNLHIGHAYSTVAGDVIARYKRMQGYDVRYLTGTDEHGQKIQEKAQKAGKTEIEYLDEMIAGIKQLWAKLEISNDDFIRTTEERHKHVVEQVFERLLKQGDIYLGEYEGWYSVPDETYYTESQLVDPQYENGKIIGGKSPDSGHEVELVKEESYFFNISKYTDRLLEFYDQNPDFIQPPSRKNEMINNFIKPGLADWAVSRTSFNWGVHVPSNPKHVVYVWIDALVNYISALGYLSDDESLFNKYWPADIHLMAKEIVRFHSIIWPILLMALDLPLPKKVFAHGWILMKDGKMSKSKGNVVDPNILIDRYGLDATRYYLMRELPFGSDGVFTPEAFVERTNFDLANDLGNLVNRTISMVNKYFDGELPAYQGPLHELDEEMEAMALETVKSYTESMESLQFSVALSTVWKFISRTNKYIDETTPWVLAKDDSQKDMLGNVMAHLVENIRYAAVLLRPFLTHAPKEIFEQLNINNPQFMEFSSLEQYGVLTESIMVTGQPKPIFPRLDSEAEIAYIKESMQPPATEEEKEEIPSKPQIDIKDFDKVEIKAATIINAEHVKKSDKLLKIQVDLDSEQRQIVSGIAKFYTPDDIIGKKVAVVTNLKPAKLMGQKSEGMILSAEKDGVLTLVSLPSAIPNGAVIK
In the case of B1, the Km was determined as 100 µM in data set [1], 1.7 µM in [2] and 595 µM in data set [5]. The kcat in [1] came out at 10 s⁻¹; in data set [2] it was 0.54 s⁻¹. Further, the kcat/Km came out at 17000 M⁻¹ s⁻¹ in [3], 320000 M⁻¹ s⁻¹ in data set [4] and 100000 M⁻¹ s⁻¹ in [6].

B2: Methionine--tRNA ligase (Staphylococcus aureus subsp. aureus MW2), Q8NY00 I57N (protein)
chain: MAKETFYITTPIYYPSGNLHIGHAYSTVAGDVIARYKRMQGYDVRYLTGTDEHGQKNQEKAQKAGKTEIEYLDEMIAGIKQLWAKLEISNDDFIRTTEERHKHVVEQVFERLLKQGDIYLGEYEGWYSVPDETYYTESQLVDPQYENGKIIGGKSPDSGHEVELVKEESYFFNISKYTDRLLEFYDQNPDFIQPPSRKNEMINNFIKPGLADLAVSRTSFNWGVHVPSNPKHVVYVWIDALVNYISALGYLSDDESLFNKYWPADIHLMAKEIVRFHSIIWPILLMALDLPLPKKVFAHGWILMKDGKMSKSKGNVVDPNILIDRYGLDATRYYLMRELPFGSDGVFTPEAFVERTNFDLANDLGNLVNRTISMVNKYFDGELPAYQGPLHELDEEMEAMALETVKSYTESMESLQFSVALSTVWKFISRTNKYIDETTPWVLAKDDSQKDMLGNVMAHLVENIRYAAVLLRPFLTHAPKEIFEQLNINNPQFMEFSSLEQYGVLTESIMVTGQPKPIFPRLDSEAEIAYIKESMQPPATEEEKEEIPSKPQIDIKDFDKVEIKAATIINAEHVKKSDKLLKIQVDLDSEQRQIVSGIAKFYTPDDIIGKKVAVVTNLKPAKLMGQKSEGMILSAEKDGVLTLVSLPSAIPNGAVIK
Turning to B2, the results for the kcat/Km in [7], in data set [9] and in data set [11] were 17000 M⁻¹ s⁻¹, 25000 M⁻¹ s⁻¹ and 560000 M⁻¹ s⁻¹, respectively. The figures for the Michaelis-Menten constant (Km) in [8], in data set [10] and in [12] were 820 µM, 0.93 µM and 25 µM, respectively. Also, the kcat was 0.023 s⁻¹ in data set [10] and 14 s⁻¹ in [12].
